The record followed here is ChEMBL document CHEMBL3120094, “The survival times of malaria-infected mice are prolonged more by several new two-carbon-linked artemisinin-derived dimer carbamates than by the trioxane antimalarial drug artemether” (2014).

Common to all, as to format: functional
Assay [1] deals with Plasmodium berghei. The experiment in a line: Antimalarial activity against Plasmodium berghei ANKA infected in C57BL/6J mouse assessed as decrease of parasitemia level at 5 mg/kg, po administered after 24 hrs post infection measured after 3 days in presence of 15 mg/kg of mefloquine hydrochloride relative to control. Details: scale not given: the % may be the effect or the level left. In short, it runs like this:
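Male C57BL/6J mice, 5 weeks old and about 20 g, were infected with P. berghei ANKA (2 × 10⁷ parasitized erythrocytes). At 24 h they got one 200 μL oral dose: 5 mg/kg trioxane plus 15 mg/kg mefloquine hydrochloride in 7:3 Tween 80/ethanol diluted with water. Blood parasitemia was read on day 3 post-infection as % suppression versus untreated infected mice. Four mice per group.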

In assay [2] the test system is Plasmodium berghei. The experiment in a line: Antimalarial activity against Plasmodium berghei ANKA infected in C57BL/6J mouse assessed as increase of host survival days at 5 mg/kg, po administered after 24 hrs post infection in presence of 15 mg/kg of mefloquine hydrochloride (reference value: 6.5 days).
The test system of assay [3] is Plasmodium berghei. Briefly: Antimalarial activity against Plasmodium berghei ANKA infected in C57BL/6J mouse assessed as parasitemia level at 5 mg/kg, po administered after 24 hrs post infection measured after 30 days in presence of 15 mg/kg of mefloquine hydrochloride relative to control.
Assay [4] has as its system Plasmodium berghei. Briefly: Antimalarial activity against Plasmodium berghei ANKA infected in C57BL/6J mouse assessed as decrease of parasitemia level at 15 mg/kg, po administered after 24 hrs post infection measured after 3 days relative to control. The arrangement: scale not given: the % may be the effect or the level left. In short, it runs like this: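 Male C57BL/6J mice, 5 weeks old and about 20 g, were infected with P. berghei ANKA at 2 × 10⁷ parasitized erythrocytes. At 24 h post-infection, 4 mice per group received a single oral 200 μL dose in 7:3 Tween 80/ethanol diluted in deionized water. The dose was trioxane 5 mg/kg with mefloquine hydrochloride 15 mg/kg. Parasitemia suppression was read on day 3 versus untreated infected mice.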

For assay [5], the system named is Plasmodium berghei. The experiment in a line: Antimalarial activity against Plasmodium berghei ANKA infected in C57BL/6J mouse assessed as increase of host survival days at 15 mg/kg, po administered after 24 hrs post infection (reference value: 6.5 days).

As to `C[C@H]1[C@@H]([C@H](O)C[C@H]2O[C@@H]3O[C@@]4(C)CC[C@H]5[C@H](C)CC[C@@H]([C@H]2C)[C@@]35OO4)O[C@@H]2O[C@@]3(C)CC[C@H]4[C@H](C)CC[C@@H]1[C@@]24OO3`, in the assay with Plasmodium berghei [1], the Activity is greater than 99.9%. Moreover, in the assay with Plasmodium berghei [2], the Survival was determined as 24.8 days.
On the same counts, the results for `C[C@H]1[C@@H]([C@@H](O)C[C@H]2O[C@@H]3O[C@@]4(C)CC[C@H]5[C@H](C)CC[C@@H]([C@H]2C)[C@@]35OO4)O[C@@H]2O[C@@]3(C)CC[C@H]4[C@H](C)CC[C@@H]1[C@@]24OO3` are greater than 99.9% and 25 days.
As for `C[C@H]1[C@@H]([C@H](C[C@H]2O[C@@H]3O[C@@]4(C)CC[C@H]5[C@H](C)CC[C@@H]([C@H]2C)[C@@]35OO4)OC(=O)Nc2ccccc2)O[C@@H]2O[C@@]3(C)CC[C@H]4[C@H](C)CC[C@@H]1[C@@]24OO3`, the Activity in the assay on Plasmodium berghei [1] is on record as greater than 99.9%. Also, the Survival in the assay with Plasmodium berghei [2] stood at 17 days.
The corresponding values for `C[C@H]1[C@@H]([C@H](C[C@H]2O[C@@H]3O[C@@]4(C)CC[C@H]5[C@H](C)CC[C@@H]([C@H]2C)[C@@]35OO4)OC(=O)Nc2cccc(F)c2)O[C@@H]2O[C@@]3(C)CC[C@H]4[C@H](C)CC[C@@H]1[C@@]24OO3` are greater than 99.9% and 20.3 days.
On the same counts, the results for `C[C@H]1[C@@H]([C@H](C[C@H]2O[C@@H]3O[C@@]4(C)CC[C@H]5[C@H](C)CC[C@@H]([C@H]2C)[C@@]35OO4)OC(=O)Nc2ccc(F)cc2)O[C@@H]2O[C@@]3(C)CC[C@H]4[C@H](C)CC[C@@H]1[C@@]24OO3` are greater than 99.9% and 18.8 days.
On the same counts, the results for `Cc1cc(NC(=O)O[C@@H](C[C@H]2O[C@@H]3O[C@@]4(C)CC[C@H]5[C@H](C)CC[C@@H]([C@H]2C)[C@@]35OO4)[C@H]2O[C@@H]3O[C@@]4(C)CC[C@H]5[C@H](C)CC[C@@H]([C@H]2C)[C@@]35OO4)ccc1F` are greater than 99.9% and 13.5 days.
Consider `C[C@H]1[C@@H]([C@H](C[C@H]2O[C@@H]3O[C@@]4(C)CC[C@H]5[C@H](C)CC[C@@H]([C@H]2C)[C@@]35OO4)OC(=O)Nc2ccc(F)c(F)c2)O[C@@H]2O[C@@]3(C)CC[C@H]4[C@H](C)CC[C@@H]1[C@@]24OO3`, for which the values for the Activity in the assay with Plasmodium berghei [3] and in the assay with Plasmodium berghei [1] were 8% and greater than 99.9%, respectively. In addition, in the assay on Plasmodium berghei [2], the Survival worked out at 25.5 days.
Turning to `C[C@H]1[C@@H]([C@H](C[C@H]2O[C@@H]3O[C@@]4(C)CC[C@H]5[C@H](C)CC[C@@H]([C@H]2C)[C@@]35OO4)OC(=O)Nc2cc(F)cc(F)c2)O[C@@H]2O[C@@]3(C)CC[C@H]4[C@H](C)CC[C@@H]1[C@@]24OO3`, the Activity in the assay with Plasmodium berghei [1] is given as greater than 99.9%. For the same compound, the Survival in the assay with Plasmodium berghei [2] was 21.8 days.
With `C[C@H]1[C@@H]([C@H](C[C@H]2O[C@@H]3O[C@@]4(C)CC[C@H]5[C@H](C)CC[C@@H]([C@H]2C)[C@@]35OO4)OC(=O)Nc2cccc(C(F)(F)F)c2)O[C@@H]2O[C@@]3(C)CC[C@H]4[C@H](C)CC[C@@H]1[C@@]24OO3`, in the assay on Plasmodium berghei [1], the Activity is greater than 99.9%. In the assay on Plasmodium berghei [2], the Survival was 18 days.
The corresponding values for `C[C@H]1[C@@H]([C@H](C[C@H]2O[C@@H]3O[C@@]4(C)CC[C@H]5[C@H](C)CC[C@@H]([C@H]2C)[C@@]35OO4)OC(=O)Nc2ccc(C(F)(F)F)cc2)O[C@@H]2O[C@@]3(C)CC[C@H]4[C@H](C)CC[C@@H]1[C@@]24OO3` are greater than 99.9% and 10.8 days.
Take `C[C@H]1[C@@H]([C@H](C[C@H]2O[C@@H]3O[C@@]4(C)CC[C@H]5[C@H](C)CC[C@@H]([C@H]2C)[C@@]35OO4)OC(=O)Nc2ccc(F)c(Cl)c2)O[C@@H]2O[C@@]3(C)CC[C@H]4[C@H](C)CC[C@@H]1[C@@]24OO3`: the values for the Activity in the assay on Plasmodium berghei [3] and in the assay on Plasmodium berghei [1] were 8% and greater than 99.9%, respectively. Further, the Survival in the assay with Plasmodium berghei [2] came to 24.8 days.
The corresponding values for `C[C@H]1[C@@H]([C@H](C[C@H]2O[C@@H]3O[C@@]4(C)CC[C@H]5[C@H](C)CC[C@@H]([C@H]2C)[C@@]35OO4)OC(=O)Nc2cccc(Cl)c2)O[C@@H]2O[C@@]3(C)CC[C@H]4[C@H](C)CC[C@@H]1[C@@]24OO3` are 8%, greater than 99.9% and 26.8 days.
Regarding `C[C@H]1[C@@H]([C@H](C[C@H]2O[C@@H]3O[C@@]4(C)CC[C@H]5[C@H](C)CC[C@@H]([C@H]2C)[C@@]35OO4)OC(=O)Nc2ccc(Cl)cc2)O[C@@H]2O[C@@]3(C)CC[C@H]4[C@H](C)CC[C@@H]1[C@@]24OO3`, the Activity in the assay with Plasmodium berghei [1] is greater than 99.9%. Besides, the Survival in the assay on Plasmodium berghei [2] was found to be 18.3 days.
The corresponding values for `C[C@H]1[C@@H]([C@H](C[C@H]2O[C@@H]3O[C@@]4(C)CC[C@H]5[C@H](C)CC[C@@H]([C@H]2C)[C@@]35OO4)OC(=O)Nc2ccc(Br)cc2)O[C@@H]2O[C@@]3(C)CC[C@H]4[C@H](C)CC[C@@H]1[C@@]24OO3` are greater than 99.9% and 12.5 days.
On the same counts, the results for `C[C@H]1[C@@H]([C@H](C[C@H]2O[C@@H]3O[C@@]4(C)CC[C@H]5[C@H](C)CC[C@@H]([C@H]2C)[C@@]35OO4)OC(=O)Nc2ccc(C#N)cc2)O[C@@H]2O[C@@]3(C)CC[C@H]4[C@H](C)CC[C@@H]1[C@@]24OO3` are greater than 99.9% and 17.8 days.
The corresponding values for `C[C@H]1[C@@H]([C@H](C[C@H]2O[C@@H]3O[C@@]4(C)CC[C@H]5[C@H](C)CC[C@@H]([C@H]2C)[C@@]35OO4)OC(=O)Nc2ccc([N+](=O)[O-])cc2)O[C@@H]2O[C@@]3(C)CC[C@H]4[C@H](C)CC[C@@H]1[C@@]24OO3` are greater than 99.9% and 22 days.
Consider `OC(c1cc(C(F)(F)F)nc2c(C(F)(F)F)cccc12)C1CCCCN1` (configuration not stated) [MEFLOQUINE], for which, in the assay with Plasmodium berghei [4], the Activity is greater than 99.9%. In addition, in the assay on Plasmodium berghei [5], the Survival is 20.3 days.
